Measurements from article PMC4757811 (Biochemistry, 2015).

How the values were obtained:
[1] = system: NIH-3T3 cells; experiment: Anchored growth of stable NIH-3T3 cells; format: cell-based; conditions: NIH-3T3 stable cells, 20 000 cells plated in duplicate; hemocytometer
In short: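 NIH-3T3 lines stably expressing wild-type or mutant Brk were made by MSCV-PIG retroviral infection with 8 µg/mL Polybrene. Selection used puromycin (2 µg/mL) from 48 h postinfection, and lines with equivalent GFP expression were used. Cells (20 000) were plated in duplicate in 12-well plates. At each time point over several days they were trypsinized and counted by hemocytometer. Representative of three experiments; standard deviations shown.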

[2] = system: STAT3; experiment: STAT3 phosphorylation in 293T cells, Western blot; format: cell-based; conditions: compared to control cells or wild-type Brk
In short: (§1)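 293T cells (1×10^6) transfected 24 h after plating with Flag-tagged wild-type or mutant Brk using polyethylenimine. Lysed 48 h post-transfection in RIPA buffer (pH 7.5) with protease and phosphatase inhibitors, then SDS-PAGE and PVDF blotting.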

[3] = system: MCF-10a cells; experiment: Growth of stable MCF-10a cells; format: cell-based; conditions: MCF-10a stable cells; compared to Brk WT
[4] = system: p130Cas; experiment: Cas phosphorylation in 293T cells, Western blot; format: cell-based; conditions: 293T cells cotransfected with Brk and Cas
In short: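 293T cells were cotransfected with V5-His-tagged p130Cas and Flag-tagged wild-type or mutant Brk using polyethylenimine, then harvested 48 h later in RIPA buffer with inhibitors. Lysates were analysed by SDS-PAGE and PVDF Western blotting. Probes were anti-phospho-p130Cas (Tyr249), anti-p130Cas and anti-Flag.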

[5] = system: Erk1/2; format: cell-based; conditions: 293T cells, serum starved, 10 ng/mL EGF for 2.5 min
In short: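 293T cells were PEI-transfected with Flag-Brk (wild-type or mutant) and serum-starved overnight. They were then stimulated with 10 ng/mL EGF for 2.5 min, lysed in RIPA buffer with inhibitors, and resolved by SDS-PAGE on PVDF. Blots were probed for phospho-Erk1/2 (Thr202/Tyr204), total Erk1/2 and Flag.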

[6] = system: β-catenin; experiment: β-catenin phosphorylation and binding, immunoprecipitation from 293T cells; format: cell-based; conditions: 293T cells coexpressing β-catenin; for binding to β-catenin (in words): Flag antibody; for phosphorylation of β-catenin (in words): anti-phosphotyrosine; for binding and phosphorylation of β-catenin (in words): compared to wild-type Brk
In short: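 Flag-tagged β-catenin was coexpressed with Flag-Brk (wild-type or mutant) in 293T cells by PEI transfection, and lysates were made 48 h later in RIPA buffer. Lysate (1 mg/mL) was precleared on protein G agarose (1 h, 4 °C), incubated with 1 µg anti-β-catenin (1 h, 4 °C), then captured on protein G for 4 h at 4 °C. After three RIPA washes, SDS elution and blotting, membranes were probed with anti-phosphotyrosine and anti-β-catenin, then reprobed with anti-Flag for Brk association.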

[7] = system: ErbB2; experiment: ErbB2 interaction, co-immunoprecipitation; format: binding; conditions: 293T cells cotransfected with ErbB2 and Brk; ErbB2 immunoprecipitated
In short: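 Flag-tagged wild-type or mutant Brk and full-length ErbB2 were co-transfected into 293T cells with polyethylenimine (8 μL per μg DNA in 150 mM NaCl), 24 h after plating. Cells were lysed at 48 h in RIPA buffer with protease/phosphatase inhibitors. Lysate (1 mg/mL) was precleared on protein G agarose, then taken with 1 μg anti-ErbB2 (1 h, 4 °C) and protein G (4 h, 4 °C). After washing, blots were probed with anti-ErbB2 and anti-Flag.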

[8] = system: Erk1/2; experiment: Erk1/2 phosphorylation in 293T cells, Western blot; format: cell-based; conditions: not serum starved
In short: as §1

[9] = system: NIH-3T3 cells; experiment: Nonanchored growth of stable NIH-3T3 cells; format: cell-based; conditions: NIH-3T3 stable cells, low attachment plates, day 6, triplicate
In short: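 NIH-3T3 lines stably expressing Brk were made by retrovirus with puromycin selection and matched for GFP expression. Cells (20 000) were seeded in triplicate in 24-well low-attachment plates. On day 6 they were centrifuged, resuspended in trypsin and counted by hemocytometer. Representative of two experiments; standard deviations shown.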

[10] = system: SkBr3 cells; experiment: Growth of stable SkBr3 cells; format: cell-based
[11] = system: Akt and Erk1/2; experiment: Akt and Erk1/2 activation in SkBr3 cells; format: cell-based; conditions: SkBr3 breast cancer cells
[12] = system: Akt; experiment: Akt phosphorylation in 293T cells, Western blot; format: cell-based; conditions: phospho-Akt (Ser473)
In short: as §1

In the case of “P450L: Brk mutant, C-terminal tail adjacent to the inhibitory tyrosine, identified in pancreatic cancer”, the “anchored cell growth (in words)” value [1] is reported as “did not survive past Day 6”.
In the case of “V253M: Brk mutant, kinase domain, identified in head and neck squamous cell carcinoma”, the “phosphorylation of STAT3 (in words)” value [2] is reported as “decrease in phosphorylation of STAT3”.
“L16F: Brk mutant, SH3 domain, identified in clear cell renal cell carcinoma” was tested, and the “proliferation (in words)” value [3] was “reduced proliferation relative to wild-type Brk”, the “expression of Brk upon coexpression with Cas (in words)” value [4] was “decreased expression” and the “phosphorylation of Cas (in words)” value [4] was “decreased phosphorylation of Cas”. For the same substance, the “Erk1/2 phosphorylation after EGF stimulation (in words)” value [5] was “no appreciable difference between wild-type and L16F Brk following stimulation with EGF”, the “binding to β-catenin (in words)” value [6] was “decreased interaction with the protein” and the “phosphorylation of β-catenin (in words)” value [6] was “not able to phosphorylate β-catenin”. The “interaction with ErbB2 (in words)” value [7] was “increased interaction with ErbB2 compared to wild-type Brk” and the “Erk1/2 phosphorylation (in words)” value [8] was “increased phosphorylation of Erk1/2 compared to wild-type Brk”.
“WT: Flag-tagged wild-type full length Brk (PTK6)” was tested, and the “anchored cell growth (in words)” value [1] was “increased cell growth compared to empty vector cells” and the “nonanchored cell growth (in words)” value [9] was “increase in nonanchored growth”.
“L343F: Brk mutant, kinase domain, identified in cutaneous squamous cell carcinoma” was tested, and the “phosphorylation of Cas (in words)” value [4] was “greater phosphorylation of Cas compared to wild-type Brk”, the “binding and phosphorylation of β-catenin (in words)” value [6] was “greater binding and phosphorylation of β-catenin as compared to wild-type Brk” and the “anchored or nonanchored cell growth (in words)” value [10] was “no increase in anchored or nonanchored cell growth”. The “activation of Akt and Erk1/2 (in words)” value [11] was “increased activation of both Akt and Erk1/2”.
In the case of “N317S: Brk mutant, kinase domain, identified in ovarian carcinoma”, the “binding to β-catenin (in words)” value [6] is reported as “bound normally to β-catenin”, the “phosphorylation of β-catenin (in words)” value [6] is reported as “unable to phosphorylate the protein” and the “phosphorylation of STAT3 (in words)” value [2] is reported as “decrease in phosphorylation of STAT3”. The “Akt phosphorylation (in words)” value [12] was “still phosphorylated” and the “Erk1/2 phosphorylation (in words)” value [8] was “still phosphorylated”.
In the case of “R131L: Brk mutant, SH2 domain, found in gastric cancer”, the “phosphorylation of Cas (in words)” value [4] is reported as “greater phosphorylation of Cas compared to wild-type Brk” and the “binding and phosphorylation of β-catenin (in words)” value [6] is reported as “greater binding and phosphorylation of β-catenin as compared to wild-type Brk”.
